Assay results as given in PMC8828683 (Stem Cell Reports, 2022).

Assays:
NTERA-2 ECCs = assay: Immunoblotting of total cell extracts; type: cell-based, human; details: NTERA-2, 1 μM Adriamycin, 24 h
Summary of the method: (§1)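 Cells were cultured with 2.5 μM test compound for up to 96 h, and attached plus unattached cells were pooled. Whole-cell RIPA lysates were run on 4–12% Bis-Tris gels, transferred to nitrocellulose and blocked in 5% milk/TBS. Primary antibodies went on overnight at 4°C, followed by infrared secondary antibodies and imager quantitation. Each blot carried untreated U2OS as a shared standard, with Ponceau-S histones for normalization and lighter exposures for quantitation. Adriamycin for 24 h (NTERA-2 1 μM, H108 2 μM) served as a DNA-break control.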

H108 fibroblasts = assay: Immunoblotting of total cell extracts; type: cell-based, human; details: H108 fibroblasts; 2.5 μM WX8 or 2 μM Adriamycin 24 h
Summary of the method: as §1

For `COc1cccc2c1C(=O)c1c(O)c3c(c(O)c1C2=O)C[C@@](O)(C(=O)CO)C[C@@H]3O[C@H]1C[C@H](N)[C@H](O)[C@H](C)O1` [Adriamycin, doxorubicin], the CASP3 cleaved (NTERA-2 ECCs) was greater than 90%, the CASP3 cleavage (H108 fibroblasts) was “Neither WX8 nor Adriamycin induced cleavage” and the PARP cleavage (H108 fibroblasts) was “Neither WX8 nor Adriamycin induced cleavage”.
